Beta apoptosis: beta cell apoptosis inhibition. INS-1E cytokine-induced death, ATP luminescence, 48 h; percent of positive-control rescue, neutral wells zero. protection from apoptosis, % (concentration not given with the values). hit rate 0.8% among 300,000;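 active = Every replicate reaches about 75%, or at least half do and their mean reaches it too, limit read from the data; inconclusive = At least half of replicates reach the limit but their mean does not; inactive = Under half of replicates reach the limit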;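 note: higher means more ATP so stronger rescue from cytokine killing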
Mdm2-MdmX inh: human Mdm2/MdmX binding inhibition. inhibition, % at 8 µM. SaOS-2 split-luciferase Mdm2/MdmX complementation, luminescence. O15151+Q00987. hit rate 3% among 330,000;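 active = inhibition of at least 50% at 8 µM in the primary screen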
Target sequence (O15151 whole entry, looked up): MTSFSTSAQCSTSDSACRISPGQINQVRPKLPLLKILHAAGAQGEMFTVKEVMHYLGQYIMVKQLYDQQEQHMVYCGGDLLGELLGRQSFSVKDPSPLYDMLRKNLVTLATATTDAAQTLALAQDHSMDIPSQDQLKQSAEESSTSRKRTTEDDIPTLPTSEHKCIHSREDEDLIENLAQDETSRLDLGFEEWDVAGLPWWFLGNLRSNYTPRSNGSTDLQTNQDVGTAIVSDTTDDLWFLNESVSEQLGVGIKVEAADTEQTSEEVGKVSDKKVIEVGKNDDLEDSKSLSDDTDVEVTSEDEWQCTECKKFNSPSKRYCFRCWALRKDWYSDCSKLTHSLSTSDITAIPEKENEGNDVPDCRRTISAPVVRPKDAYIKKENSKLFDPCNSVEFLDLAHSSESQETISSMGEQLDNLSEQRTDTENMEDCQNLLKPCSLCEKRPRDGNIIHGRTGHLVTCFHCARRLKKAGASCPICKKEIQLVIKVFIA
Target sequence (Q00987 whole entry, looked up): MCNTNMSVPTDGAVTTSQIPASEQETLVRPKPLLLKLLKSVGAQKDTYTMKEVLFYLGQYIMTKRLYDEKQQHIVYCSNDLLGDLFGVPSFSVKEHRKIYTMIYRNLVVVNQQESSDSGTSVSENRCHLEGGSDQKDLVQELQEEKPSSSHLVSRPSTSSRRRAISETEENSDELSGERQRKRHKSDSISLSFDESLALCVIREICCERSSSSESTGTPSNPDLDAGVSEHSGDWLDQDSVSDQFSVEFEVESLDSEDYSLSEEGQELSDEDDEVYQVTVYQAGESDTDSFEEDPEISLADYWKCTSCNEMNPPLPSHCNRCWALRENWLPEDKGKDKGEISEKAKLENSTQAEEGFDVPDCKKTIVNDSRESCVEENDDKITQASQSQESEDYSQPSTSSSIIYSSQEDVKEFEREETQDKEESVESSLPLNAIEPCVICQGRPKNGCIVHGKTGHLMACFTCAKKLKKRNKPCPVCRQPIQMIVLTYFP
Calb FLC: affects C. albicans growth with fluconazole; C. albicans CaCi-2 (fluconazole-resistant clinical isolate) + fluconazole, Alamar Blue growth, 48 h; growth inhibition, % (test concentration not listed); hit rate 0.57% among 300,000; AID 1979;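 active = growth inhibition above about 58% in most replicates, limit read from the data, passing the limit was not always enough; inconclusive = exactly half the replicates above a set limit; inactive = most replicates below a set limit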;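 note: all wells also contain fluconazole at 8 µg/ml as a sub-toxic cotreatment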
NALP3 yeast inh: blocks the NALP3 inflammasome reconstituted in yeast. Yeast reconstituted NLRP3/ASC/caspase-1, beta-gal luminescence, 24 h. inhibition, % at 10 µM. hit rate 0.39% among 330,000. AID 2825;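 active = inhibition of 50% or more; inactive = inhibition below 50%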
CSC inhib: cancer stem cell inhibition; cancer stem cell-like cells viability, luminescence; inhibition, % at 7.5 µM; hit rate 1.1% among 300,000; in the data active = inhibition above about 75%; inconclusive = no clear call, values can overlap the other calls; tested in HMLE shEcad cells
T cruzi repl: T. cruzi replication inhibition; T. cruzi beta-gal in NIH3T3, luminescence, 90 h; inhibition, % (no concentration beside the values); hit rate 1.4% among 300,000; AID 1885;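 active = mean inhibition across valid replicates above about 55%, limit read from the data; inconclusive = mean below that limit but half or more replicates reach it; inactive = mean below it, under half of replicates reach it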;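 note: signal also drops with host cell toxicity which is not excluded here; higher percent means less beta-gal luminescence so fewer parasites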
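System – NIH/3T3 host cells with β-galactosidase reporter T. cruzi · Doses – single 50 nL compound addition per well in DMSO · Reagent – 5000 T. cruzi trypomastigotes/well · Medium – Low-serum DMEM with 2% FBS · Timing – ≥90 h infection period, 3 h prior cell attachment · Evaluation – parasite load inhibition, % · Technique – GalScreen luminescence, 60 min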
NALP3 yeast conf: NALP3 inhibition confirmation in yeast. shares compounds with NALP3 yeast inh. yeast expressing human NALP3, luminescence. inhibition, % at 10 µM. hit rate 81% among 1,300; in the data active = inhibition above about 48%
Casp1 ASC ctr: caspase-1-ASC yeast counter-screen hit | inhibition, % at 10 µM | yeast expressing Caspase-1-ASC, luminescence counter screen | shares compounds with NALP3 yeast inh | hit rate 66% among 1,000
NALP3 yeast rt: retest-confirmed inhibitor of NALP3 in yeast | hit rate 53% among 1,000 | yeast expressing human NALP3, luminescence read-out | inhibition, % at 10 µM | shares compounds with NALP3 yeast inh
Of the large screens only hits and unclear results are named; the others gave an inactive call (follow-up assays come after a bar, where shown). Shown are actives, neighbours in structure and some others; about 5.3% of the full set was active somewhere. Cut-off read from the data, not from the text of the source, unless noted: active = inhibition above about 50%; inactive = the rest.

Cc1ccc(-c2nc(Nc3ccc(O)cc3)c3ccccc3n2)cc1	none
CN(C)c1ccc(N=Nc2cccc3ccoc23)cc1	NALP3 yeast inh 60 | NALP3 yeast conf 68 | Casp1 ASC ctr inactive | NALP3 yeast rt inactive
O=C(c1ccco1)N1CCN(C(=O)c2cc(Cl)nc3ccccc23)CC1	none
COc1cccc2cc(-c3ccccc3)c(=O)oc12	NALP3 yeast inh 54 (no result: CSC inhib) | NALP3 yeast conf 72 | Casp1 ASC ctr 58 | NALP3 yeast rt 50
O=C(NNC(=O)c1ccccc1F)c1ccc(-c2ccc(Cl)cc2)o1	NALP3 yeast inh 54 (no result: Beta apoptosis) | NALP3 yeast conf 59 | Casp1 ASC ctr inactive | NALP3 yeast rt inactive
O=C(CCN1CCN(c2ccccc2)CC1)c1ccc(Cl)cc1	none
O=C(CCc1nnc(-c2ccc3c(c2)OCO3)o1)NCCc1ccccc1F	none
CCSC1(SCC)N=C(N)C2(C#N)C(c3ccc(F)cc3)C12C#N (stereo not given)	NALP3 yeast inh 59 | NALP3 yeast conf 50 | Casp1 ASC ctr 65 | NALP3 yeast rt inactive
C[C@H](NC(=O)c1nc[nH]c1C(=O)NC(c1ccccc1)c1ccccc1)C(=O)OCc1ccccc1	none
O=C(Nc1nnc(CCc2ccccc2)s1)c1ccccc1	NALP3 yeast inh 51.0 | NALP3 yeast conf 70.3 | Casp1 ASC ctr inactive | NALP3 yeast rt inactive
Cc1ccc(C(=O)NCC(c2ccco2)N2CCOCC2)cc1 (stereo not given)	none
Cc1ccc(-c2nnc(NC(=O)c3c(F)cccc3Cl)s2)cc1	none
CCCNC(=S)N1CCC(NC(=O)c2cccc(C)c2)CC1	none
CCC(=O)NC1=C(NC(C)c2ccccc2)C(=O)c2ccccc2C1=O (stereo not given)	none (no result: Beta apoptosis)
O=C(N/N=C/c1ccc2cccc(OCc3ccccc3)c2n1)c1ccc(Br)cc1	none
O=C(Nc1cccc(Cl)c1)c1ccc2c(c1)OCCO2	NALP3 yeast inh 78 | NALP3 yeast conf 92 | Casp1 ASC ctr 86 | NALP3 yeast rt 76
COc1cc2c(C(=O)Nc3ccccc3F)cn(C)c(=O)c2cc1OC	none
COc1ccc(C2c3sc(=O)[nH]c3SC3C4CCC(C4)C23)cc1 (stereo not given)	NALP3 yeast inh 51.4 | NALP3 yeast conf 52.5
COc1ccc2cc(-c3ccccc3)c(=O)oc2c1	NALP3 yeast inh 63 | NALP3 yeast conf 75 | Casp1 ASC ctr 68 | NALP3 yeast rt 63
CC(C)Oc1ccc(CCc2n[nH]c(=S)n2-c2ccccc2)cc1	none
CCCOc1ncnc2c1[nH]c1ccccc12	NALP3 yeast inh 74 | NALP3 yeast conf 88 | Casp1 ASC ctr 81 | NALP3 yeast rt 76
Cc1ccc(C(=O)NNC(=S)Nc2cccc(Cl)c2Cl)cc1[N+](=O)[O-]	none
COc1cc2ccccc2cc1C(=O)N1CCN(c2ccccn2)CC1	NALP3 yeast inh 52 | NALP3 yeast conf 87 | Casp1 ASC ctr 62 | NALP3 yeast rt 76
CNc1nc(SCc2ccccc2Cl)nc2c1CCCC2	NALP3 yeast inh 97.6, CSC inhib 78.9 | NALP3 yeast conf 98.8 | Casp1 ASC ctr 98.3 | NALP3 yeast rt 97.7
OC(c1ccc(Cl)cc1)c1nccc2ccccc12 (stereo not given)	NALP3 yeast inh 58 | NALP3 yeast conf 67 | Casp1 ASC ctr 65 | NALP3 yeast rt inactive
CCOC(=O)C(=Cc1ccc(-n2cncn2)cc1)C(=O)OCC	NALP3 yeast inh 50, CSC inhib inconclusive | NALP3 yeast conf 61 | Casp1 ASC ctr 57 | NALP3 yeast rt inactive
COc1ccc(C(C)=O)cc1COC(=O)CCC(=O)N(CC(C)C)c1c(N)n(CC(C)C)c(=O)[nH]c1=O	none
COc1ccc(N(C)C(=O)c2cc3c(s2)-c2ccccc2S(=O)(=O)C3)cc1	none
CC1(C)Oc2ccc3ccc(=O)oc3c2-c2cnoc21	none
CC(=O)Nc1ccc(Nc2cc(C)nc3ccccc23)cc1	none
CCOc1ccccc1NC(=O)C(OC(=O)c1cc(C)oc1C)c1ccccc1 (stereo not given)	Calb FLC inconclusive
C=CC[C@H](CC(=O)N(CCO)Cc1ccccc1)C(=O)NC[C@@H](OC(=O)[C@@H](CC=C)Cc1ccc(F)cc1)c1ccccc1	none (no result: Calb FLC, CSC inhib, T cruzi repl)
Cc1cc2c([nH]c3ccccc32)c2c1OC(C)(C)C=C2	none (no result: Beta apoptosis)
Nn1c(SCc2ccc(Br)cc2)nnc1-c1ccccn1	NALP3 yeast inh 65 | NALP3 yeast conf 67 | Casp1 ASC ctr 54 | NALP3 yeast rt 56
Cc1ncc(CO)c(/C=N/NC(=O)c2ccc(O)cc2)c1O	none
CCc1cc(C(=O)Nc2ccccc2N2CCOCC2)sc1C	NALP3 yeast inh 51 (no result: Calb FLC, CSC inhib, T cruzi repl) | NALP3 yeast conf 53 | Casp1 ASC ctr inactive | NALP3 yeast rt inactive
CCOC(=O)Cc1csc(NC(=O)c2cccc([N+](=O)[O-])c2)n1	NALP3 yeast inh 59 | NALP3 yeast conf 76 | Casp1 ASC ctr 69 | NALP3 yeast rt 51
CN(C)C(CNC(=O)CCc1nc2ccccc2s1)c1ccccc1 (stereo not given)	none
CC1CCc2nc3sc4c(c3c(N)c2C1)CCCC4 (stereo not given)	Calb FLC inconclusive, NALP3 yeast inh 59 | NALP3 yeast conf inactive
CCN(CC)c1ccc2c(Cl)cc(=O)oc2c1	NALP3 yeast inh 58 | NALP3 yeast conf 53 | Casp1 ASC ctr 59 | NALP3 yeast rt inactive
COc1ccc(Sc2cc(C(F)(F)F)nc(-c3ccccn3)n2)cc1	NALP3 yeast inh 51.4 | NALP3 yeast conf 64.4 | Casp1 ASC ctr 54.8 | NALP3 yeast rt inactive
CC1(C)SC(=S)N(/N=C/c2ccccc2O)C1N(O)C(=O)Nc1ccccc1 (stereo not given)	none
CN(C)c1ccc(N=Nc2cccc(F)c2)cc1	NALP3 yeast inh 52 (no result: T cruzi repl) | NALP3 yeast conf inactive | Casp1 ASC ctr 51 | NALP3 yeast rt inactive
O=C(CCl)Oc1ccc2occ(C(=O)c3cccs3)c2c1	NALP3 yeast inh 73 | NALP3 yeast conf 86
CN1CCN(C(=O)c2cc(COc3c(F)cccc3F)on2)CC1c1ccccc1 (stereo not given)	NALP3 yeast inh 84 | NALP3 yeast conf 88 | Casp1 ASC ctr 85 | NALP3 yeast rt 84
CC(Cc1ccccc1)(NC(=O)CN)c1ccccc1 (stereo not given)	NALP3 yeast inh 91 (no result: Calb FLC) | NALP3 yeast conf 96 | Casp1 ASC ctr 94 | NALP3 yeast rt 93
c1ccc2c(c1)ncn2CCOCCOCCn1cnc2ccccc21	none
CC1(C)[C@@H](O)CC[C@]2(C)C3C(O)C=C4[C@H]5C[C@@](C)(CO)CC[C@]5(C)CC[C@]4(C)[C@]3(C)CC[C@@H]12 (stereo not given in full)	NALP3 yeast inh 62, CSC inhib 126 | NALP3 yeast conf 70 | Casp1 ASC ctr 64 | NALP3 yeast rt 50
COC(=O)CSc1nc2cc3c(cc2cc1C)OCCO3	NALP3 yeast inh 69 | NALP3 yeast conf 73 | Casp1 ASC ctr 80 | NALP3 yeast rt 71
O=C(O)c1cccnc1Nc1cccc(C(F)(F)F)c1	none (no result: Calb FLC)
CCCCn1c(-c2csc3c2CCCC3)n[nH]c1=S	NALP3 yeast inh 53.8 | NALP3 yeast conf 66.2 | Casp1 ASC ctr 65.3 | NALP3 yeast rt 54.7

Source: PubChem
